According to ChEMBL document CHEMBL3046951, “Volatile constituents from the leaves of Callicarpa japonica Thunb. and their antibacterial activities” (2004):

Columns and labels:
Type in all cases: functional
Salmonella typhimurium [1] = experiment: Antimicrobial activity against Salmonella enterica subsp. enterica serovar Typhimurium ATCC 14028 assessed as growth inhibition rate at 247 mg/l after 72 hr by spectrophotometry; conditions: ATCC 14028, 72 h, read-out: GI
Summary of the method: (§1)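 Salmonella Typhimurium ATCC 14028 grown in nutrient broth at 30 °C, precultured 24 h, then subcultured 1:100 for 18 h before testing. Single volatile compounds (>95% pure) were added. OD was read every 24 h over 72 h in a Bioscreen C, with 10% Tween 80 as the comparison control.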

Bacillus cereus [2] = experiment: Antimicrobial activity against Bacillus cereus ATCC 11778 assessed as growth inhibition rate at 61.12 mg/l after 72 hr by spectrophotometry; conditions: ATCC 11778, 72 h, read-out: GI
Summary of the method: (§2)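 Pure volatile compounds (purity >95%; one at 90%) were tested against B. cereus ATCC 11778. The strain was grown at 30 °C in nutrient broth for 24 h, then subcultured for 18 h. Optical density was read in a Bioscreen C every 24 h for 72 h, with 10% Tween 80 as the control.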

Bacillus cereus [3] = experiment: Antimicrobial activity against Bacillus cereus ATCC 11778 assessed as growth inhibition rate at 43 mg/l after 72 hr by spectrophotometry; conditions: ATCC 11778, 72 h, read-out: GI; summary of the method: as §2
Salmonella typhimurium [4] = experiment: Antimicrobial activity against Salmonella enterica subsp. enterica serovar Typhimurium ATCC 14028 assessed as growth inhibition rate at 107.52 mg/l after 72 hr by spectrophotometry; conditions: ATCC 14028, 72 h, read-out: GI; summary of the method: as §1
Salmonella typhimurium [5] = experiment: Antimicrobial activity against Salmonella enterica subsp. enterica serovar Typhimurium ATCC 14028 assessed as growth inhibition rate at 61.12 mg/l after 72 hr by spectrophotometry; conditions: ATCC 14028, 72 h, read-out: GI
Vibrio parahaemolyticus = experiment: Antimicrobial activity against Vibrio parahaemolyticus ATCC 33844 assessed as growth inhibition rate at 21.52 mg/l after 72 hr by spectrophotometry; conditions: ATCC 33844, 72 h, read-out: GI
Bacillus cereus [6] = experiment: Antimicrobial activity against Bacillus cereus ATCC 11778 assessed as growth inhibition rate at 21.52 mg/l after 72 hr by spectrophotometry; conditions: ATCC 11778, 72 h, read-out: GI; summary of the method: as §2
Staphylococcus aureus = experiment: Antimicrobial activity against Staphylococcus aureus ATCC 25923 assessed as growth inhibition rate at 107.52 mg/l after 72 hr by spectrophotometry; conditions: ATCC 25923, 72 h, read-out: GI
Salmonella typhimurium [7] = experiment: Antimicrobial activity against Salmonella enterica subsp. enterica serovar Typhimurium ATCC 14028 assessed as growth inhibition rate at 21.52 mg/l after 72 hr by spectrophotometry; conditions: ATCC 14028, 72 h, read-out: GI; summary of the method: as §1
Listeria monocytogenes [8] = experiment: Antimicrobial activity against Listeria monocytogenes ATCC 19111 assessed as growth inhibition rate at 247 mg/l after 72 hr by spectrophotometry; conditions: ATCC 19111, 72 h, read-out: GI
Summary of the method: (§3)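 L. monocytogenes was grown at 30 °C in tryptic soy broth, subcultured for 18 h, and exposed to pure volatile compounds (>95% purity). Growth was followed by Bioscreen C optical density every 24 h for 72 h against a 10% Tween 80 control.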

Listeria monocytogenes [9] = experiment: Antimicrobial activity against Listeria monocytogenes ATCC 19111 assessed as growth inhibition rate at 215.04 mg/l after 72 hr by spectrophotometry; conditions: ATCC 19111, 72 h, read-out: GI; summary of the method: as §3

## CCC/C=C/C=O
Salmonella typhimurium [1]
  inhibition of growth at 247 µg/mL: 98.7%
Bacillus cereus [2]
  inhibition of growth at 61.12 µg/mL: 98.7%
Bacillus cereus [3]
  inhibition of growth at 43 µg/mL: 91.8%
Salmonella typhimurium [4]
  inhibition of growth at 107.52 µg/mL: 98.9%
Salmonella typhimurium [5]
  inhibition of growth at 61.12 µg/mL: 98.5%
Vibrio parahaemolyticus
  inhibition of growth at 21.52 µg/mL: 99.6%
Bacillus cereus [6]
  inhibition of growth at 21.52 µg/mL: 91.3%
Staphylococcus aureus
  inhibition of growth at 107.52 µg/mL: 96.7%
Salmonella typhimurium [7]
  inhibition of growth at 21.52 µg/mL: 63%
Listeria monocytogenes [8]
  inhibition of growth at 247 µg/mL: 99.7%
Listeria monocytogenes [9]
  inhibition of growth at 215.04 µg/mL: 99.8%
